Test system: HEK-293T
Assay: Multiplex assay against HEK293T
Assay type: toxicity, cell-based
Conditions: human
Method in brief: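 Hoechst33342, BioTracker Green Microtubule Cytoskeleton Dye, MitoTracker Red and Annexin V Alexa Fluor 680 were added to live cells at seeding, and imaging on a CQ1 microscope at 37°C and 5% CO2 followed compound addition. Gating by CellPathfinder machine learning separated cells into Hoechst high-intensity objects or normal cells, then normal cells into healthy, pyknosed or fragmented nuclei, then pyknosed cells into mitotic or apoptotic. Per cents of healthy-nucleus cells are reported for the tubulin, mitochondrial-mass and membrane-permeability phenotypes.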

[1] = 12 h, 1 µM, compound concentration 1 uM, replicate 1
[2] = 12 h, 1 µM, compound concentration 1 uM, replicate 2
[3] = 12 h, 10 µM, compound concentration 10 uM, replicate 1
[4] = 12 h, 10 µM, compound concentration 10 uM, replicate 2
[5] = 24 h, 1 µM, compound concentration 1 uM, replicate 1
[6] = 24 h, 1 µM, compound concentration 1 uM, replicate 2
[7] = 24 h, 10 µM, compound concentration 10 uM, replicate 1
[8] = 24 h, 10 µM, compound concentration 10 uM, replicate 2
[9] = 48 h, 1 µM, compound concentration 1 uM, replicate 1
[10] = 48 h, 1 µM, compound concentration 1 uM, replicate 2
[11] = 48 h, 10 µM, compound concentration 10 uM, replicate 1
[12] = 48 h, 10 µM, compound concentration 10 uM, replicate 2

## O=C(NCC(=O)N1CC[C@H](N[C@H]2CC[C@@](O)(c3ccc(-c4ncccn4)cn3)CC2)C1)c1cccc(C(F)(F)F)c1 [PF-4136309]
[1]
  Population Apoptotic (%): 44%
  Population Fragmented Nuclei (%): 6%
  Population Healthy Nuclei (%): 80%
  Population Hoechst High Intensity Objects (%): 4%
  Population Membrane Permeable-Phenotype (%): 0%
  Population Mitochondria Different-Phenotype (%): 41%
  Population Mitotic Cells (%): 56%
  Population Normal (%): 95%
  Population Pyknosed Nuclei (%): 13%
  Population Tubulin-Different-Phenotype (%): 32%
  Total Cell Count: 393
[2]
  Population Apoptotic (%): 34%
  Population Fragmented Nuclei (%): 5%
  Population Hoechst High Intensity Objects (%): 6%
  Population Mitochondria Different-Phenotype (%): 56%
  Population Mitotic Cells (%): 66%
  Population Normal (%): 93%
  Population Tubulin-Different-Phenotype (%): 15%
  Total Cell Count: 389
[3]
  Population Apoptotic (%): 39%
  Population Fragmented Nuclei (%): 7%
  Population Healthy Nuclei (%): 76%
  Population Hoechst High Intensity Objects (%): 7%
  Population Membrane Permeable-Phenotype (%): 0%
  Population Mitochondria Different-Phenotype (%): 53%
  Population Mitotic Cells (%): 60%
  Population Normal (%): 92%
  Population Pyknosed Nuclei (%): 15%
  Population Tubulin-Different-Phenotype (%): 55%
  Total Cell Count: 358
[4]
  Population Apoptotic (%): 48%
  Population Fragmented Nuclei (%): 3%
  Population Healthy Nuclei (%): 81%
  Population Hoechst High Intensity Objects (%): 6%
  Population Mitochondria Different-Phenotype (%): 75%
  Population Mitotic Cells (%): 51%
  Population Normal (%): 93%
  Population Pyknosed Nuclei (%): 14%
  Population Tubulin-Different-Phenotype (%): 45%
  Total Cell Count: 295
[5]
  Population Apoptotic (%): 25%
  Population Fragmented Nuclei (%): 10%
  Population Healthy Nuclei (%): 80%
  Population Hoechst High Intensity Objects (%): 2%
  Population Membrane Permeable-Phenotype (%): 0%
  Population Mitochondria Different-Phenotype (%): 26%
  Population Mitotic Cells (%): 74%
  Population Normal (%): 97%
  Population Pyknosed Nuclei (%): 9%
  Population Tubulin-Different-Phenotype (%): 15%
  Total Cell Count: 561
[6]
  Population Apoptotic (%): 39%
  Population Fragmented Nuclei (%): 8%
  Population Hoechst High Intensity Objects (%): 5%
  Population Mitochondria Different-Phenotype (%): 31%
  Population Mitotic Cells (%): 60%
  Population Normal (%): 94%
  Population Pyknosed Nuclei (%): 11%
  Population Tubulin-Different-Phenotype (%): 13%
  Total Cell Count: 485
[7]
  Population Apoptotic (%): 35%
  Population Fragmented Nuclei (%): 10%
  Population Healthy Nuclei (%): 73%
  Population Hoechst High Intensity Objects (%): 7%
  Population Membrane Permeable-Phenotype (%): 1%
  Population Mitochondria Different-Phenotype (%): 39%
  Population Mitotic Cells (%): 64%
  Population Normal (%): 92%
  Population Pyknosed Nuclei (%): 16%
  Population Tubulin-Different-Phenotype (%): 36%
  Total Cell Count: 450
[8]
  Population Apoptotic (%): 57%
  Population Fragmented Nuclei (%): 8%
  Population Healthy Nuclei (%): 80%
  Population Hoechst High Intensity Objects (%): 5%
  Population Membrane Permeable-Phenotype (%): 0%
  Population Mitochondria Different-Phenotype (%): 54%
  Population Mitotic Cells (%): 42%
  Population Normal (%): 94%
  Population Pyknosed Nuclei (%): 11%
  Population Tubulin-Different-Phenotype (%): 27%
  Total Cell Count: 384
[9]
  Population Apoptotic (%): 18%
  Population Fragmented Nuclei (%): 16%
  Population Healthy Nuclei (%): 78%
  Population Hoechst High Intensity Objects (%): 0%
  Population Membrane Permeable-Phenotype (%): 1%
  Population Mitochondria Different-Phenotype (%): 14%
  Population Mitotic Cells (%): 81%
  Population Normal (%): 99%
  Population Pyknosed Nuclei (%): 4%
  Population Tubulin-Different-Phenotype (%): 9%
  Total Cell Count: 1007
[10]
  Population Apoptotic (%): 27%
  Population Healthy Nuclei (%): 77%
  Population Hoechst High Intensity Objects (%): 2%
  Population Membrane Permeable-Phenotype (%): 0%
  Population Mitochondria Different-Phenotype (%): 16%
  Population Mitotic Cells (%): 72%
  Population Normal (%): 97%
  Population Pyknosed Nuclei (%): 5%
  Population Tubulin-Different-Phenotype (%): 11%
  Total Cell Count: 907
[11]
  Population Apoptotic (%): 31%
  Population Fragmented Nuclei (%): 13%
  Population Healthy Nuclei (%): 75%
  Population Hoechst High Intensity Objects (%): 5%
  Population Membrane Permeable-Phenotype (%): 0%
  Population Mitochondria Different-Phenotype (%): 34%
  Population Mitotic Cells (%): 68%
  Population Normal (%): 94%
  Population Pyknosed Nuclei (%): 11%
  Population Tubulin-Different-Phenotype (%): 23%
  Total Cell Count: 636
[12]
  Population Apoptotic (%): 43%
  Population Fragmented Nuclei (%): 11%
  Population Healthy Nuclei (%): 79%
  Population Hoechst High Intensity Objects (%): 4%
  Population Mitochondria Different-Phenotype (%): 46%
  Population Mitotic Cells (%): 56%
  Population Normal (%): 95%
  Population Pyknosed Nuclei (%): 8%
  Population Tubulin-Different-Phenotype (%): 30%
  Total Cell Count: 468

## CCCN1CCC[C@@H]2Cc3n[nH]cc3C[C@H]21.Cl [QUINPIROLE HYDROCHLORIDE]
[1]
  Population Apoptotic (%): 32%
  Population Fragmented Nuclei (%): 6%
  Population Healthy Nuclei (%): 84%
  Population Hoechst High Intensity Objects (%): 6%
  Population Membrane Permeable-Phenotype (%): 0%
  Population Mitochondria Different-Phenotype (%): 37%
  Population Mitotic Cells (%): 67%
  Population Normal (%): 93%
  Population Pyknosed Nuclei (%): 9%
  Population Tubulin-Different-Phenotype (%): 22%
  Total Cell Count: 447
[2]
  Population Apoptotic (%): 63%
  Population Fragmented Nuclei (%): 4%
  Population Healthy Nuclei (%): 82%
  Population Hoechst High Intensity Objects (%): 3%
  Population Mitochondria Different-Phenotype (%): 67%
  Population Mitotic Cells (%): 36%
  Population Normal (%): 96%
  Population Pyknosed Nuclei (%): 12%
  Population Tubulin-Different-Phenotype (%): 26%
  Total Cell Count: 294
[3]
  Population Apoptotic (%): 55%
  Population Fragmented Nuclei (%): 11%
  Population Healthy Nuclei (%): 72%
  Population Hoechst High Intensity Objects (%): 9%
  Population Membrane Permeable-Phenotype (%): 0%
  Population Mitochondria Different-Phenotype (%): 53%
  Population Mitotic Cells (%): 44%
  Population Normal (%): 90%
  Population Pyknosed Nuclei (%): 15%
  Population Tubulin-Different-Phenotype (%): 40%
  Total Cell Count: 381
[4]
  Population Apoptotic (%): 46%
  Population Fragmented Nuclei (%): 5%
  Population Healthy Nuclei (%): 78%
  Population Hoechst High Intensity Objects (%): 5%
  Population Mitochondria Different-Phenotype (%): 69%
  Population Mitotic Cells (%): 53%
  Population Normal (%): 94%
  Population Pyknosed Nuclei (%): 16%
  Population Tubulin-Different-Phenotype (%): 26%
  Total Cell Count: 312
[5]
  Population Apoptotic (%): 30%
  Population Fragmented Nuclei (%): 12%
  Population Healthy Nuclei (%): 79%
  Population Hoechst High Intensity Objects (%): 3%
  Population Membrane Permeable-Phenotype (%): 0%
  Population Mitochondria Different-Phenotype (%): 17%
  Population Mitotic Cells (%): 70%
  Population Normal (%): 96%
  Population Pyknosed Nuclei (%): 8%
  Population Tubulin-Different-Phenotype (%): 14%
  Total Cell Count: 600
[6]
  Population Apoptotic (%): 29%
  Population Fragmented Nuclei (%): 8%
  Population Healthy Nuclei (%): 81%
  Population Hoechst High Intensity Objects (%): 2%
  Population Mitochondria Different-Phenotype (%): 37%
  Population Normal (%): 97%
  Population Pyknosed Nuclei (%): 9%
  Population Tubulin-Different-Phenotype (%): 16%
  Total Cell Count: 390
[7]
  Population Apoptotic (%): 45%
  Population Fragmented Nuclei (%): 10%
  Population Healthy Nuclei (%): 77%
  Population Hoechst High Intensity Objects (%): 4%
  Population Membrane Permeable-Phenotype (%): 0%
  Population Mitochondria Different-Phenotype (%): 38%
  Population Mitotic Cells (%): 54%
  Population Normal (%): 95%
  Population Pyknosed Nuclei (%): 11%
  Population Tubulin-Different-Phenotype (%): 27%
  Total Cell Count: 529
[8]
  Population Apoptotic (%): 43%
  Population Fragmented Nuclei (%): 7%
  Population Healthy Nuclei (%): 78%
  Population Hoechst High Intensity Objects (%): 2%
  Population Mitochondria Different-Phenotype (%): 43%
  Population Mitotic Cells (%): 56%
  Population Normal (%): 97%
  Population Pyknosed Nuclei (%): 13%
  Population Tubulin-Different-Phenotype (%): 13%
  Total Cell Count: 406
[9]
  Population Apoptotic (%): 21%
  Population Fragmented Nuclei (%): 16%
  Population Healthy Nuclei (%): 76%
  Population Hoechst High Intensity Objects (%): 1%
  Population Membrane Permeable-Phenotype (%): 1%
  Population Mitochondria Different-Phenotype (%): 9%
  Population Mitotic Cells (%): 78%
  Population Normal (%): 98%
  Population Pyknosed Nuclei (%): 6%
  Population Tubulin-Different-Phenotype (%): 10%
  Total Cell Count: 1105
[10]
  Population Apoptotic (%): 33%
  Population Fragmented Nuclei (%): 11%
  Population Healthy Nuclei (%): 84%
  Population Hoechst High Intensity Objects (%): 2%
  Population Mitochondria Different-Phenotype (%): 19%
  Population Mitotic Cells (%): 66%
  Population Pyknosed Nuclei (%): 4%
  Population Tubulin-Different-Phenotype (%): 8%
  Total Cell Count: 649
[11]
  Population Apoptotic (%): 40%
  Population Fragmented Nuclei (%): 15%
  Population Healthy Nuclei (%): 78%
  Population Hoechst High Intensity Objects (%): 2%
  Population Membrane Permeable-Phenotype (%): 1%
  Population Mitochondria Different-Phenotype (%): 23%
  Population Mitotic Cells (%): 59%
  Population Normal (%): 97%
  Population Pyknosed Nuclei (%): 6%
  Population Tubulin-Different-Phenotype (%): 15%
  Total Cell Count: 772
[12]
  Population Apoptotic (%): 33%
  Population Fragmented Nuclei (%): 13%
  Population Healthy Nuclei (%): 80%
  Population Hoechst High Intensity Objects (%): 1%
  Population Membrane Permeable-Phenotype (%): 0%
  Population Mitochondria Different-Phenotype (%): 28%
  Population Mitotic Cells (%): 66%
  Population Normal (%): 98%
  Population Tubulin-Different-Phenotype (%): 13%
  Total Cell Count: 654

Source: ChEMBL document CHEMBL5058577, “EUbOPEN Chemogenomics Library 2 (Multiplex)” (2022)
